Assay results as given in ChEMBL document CHEMBL4321857, “Synthesis and Pharmacological Evaluation of Triazolopyrimidinone Derivatives as Noncompetitive, Intracellular Antagonists for CC Chemokine Receptors 2 and 5” (J Med Chem, 2019).
Activity calls are given as the source filed them. The rule behind the calls is not given here.

Experiments:
[1] = molecular target: T1, C-C chemokine receptor type 2 (Homo sapiens, UniProt P41597); assay: Displacement of [3H]-CCR2-RA-[R] from human CCR2 expressed in human U2OS cells incubated for 2 hrs by scintillation spectrometric method; assay type: cell-based
Target sequence in this assay (P41597 whole entry): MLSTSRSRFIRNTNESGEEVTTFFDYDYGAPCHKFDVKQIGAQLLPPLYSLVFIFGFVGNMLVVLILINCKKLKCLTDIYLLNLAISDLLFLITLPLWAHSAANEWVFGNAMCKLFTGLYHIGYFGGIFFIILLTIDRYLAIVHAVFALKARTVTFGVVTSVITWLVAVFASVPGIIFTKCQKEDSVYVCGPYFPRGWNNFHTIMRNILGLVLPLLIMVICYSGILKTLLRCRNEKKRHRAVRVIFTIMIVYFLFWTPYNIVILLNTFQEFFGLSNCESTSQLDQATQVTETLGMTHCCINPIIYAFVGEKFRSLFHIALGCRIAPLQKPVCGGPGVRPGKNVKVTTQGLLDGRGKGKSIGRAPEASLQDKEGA

[2] = molecular target: T2, C-C chemokine receptor type 5 (Homo sapiens, UniProt P51681); assay: Antagonist activity at human TEV cleavage site-linked CCR5 expressed in human U2OS cells harboring beta-lactamase reporter gene assessed as inhibition of CCL3-induced beta-arrestin recruitment at 1 uM incubated for 30 mins followed by CCL3 stimulation and measured after 16 hrs by Tango assay relative to control; assay type: cell-based
Target sequence in this assay (P51681 whole entry, looked up): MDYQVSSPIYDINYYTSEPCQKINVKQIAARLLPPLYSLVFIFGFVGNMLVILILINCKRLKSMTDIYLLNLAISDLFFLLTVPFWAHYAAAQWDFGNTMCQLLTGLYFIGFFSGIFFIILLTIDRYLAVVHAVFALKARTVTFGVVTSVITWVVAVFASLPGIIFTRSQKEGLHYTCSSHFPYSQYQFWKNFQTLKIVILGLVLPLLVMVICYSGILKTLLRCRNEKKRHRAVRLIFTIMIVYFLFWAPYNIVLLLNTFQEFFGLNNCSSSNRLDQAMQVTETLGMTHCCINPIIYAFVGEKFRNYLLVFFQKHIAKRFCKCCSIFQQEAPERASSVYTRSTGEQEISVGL

[3] = molecular target: T2, C-C chemokine receptor type 5; assay: Antagonist activity at human TEV cleavage site-linked CCR5 expressed in human U2OS cells harboring beta-lactamase reporter gene assessed as inhibition of CCL3-induced beta-arrestin recruitment incubated for 30 mins followed by CCL3 stimulation and measured after 16 hrs by Tango assay; assay type: cell-based
Target sequence in this assay (P51681 whole entry): as the sequence (P51681 whole entry, looked up) above

[4] = molecular target: T1, C-C chemokine receptor type 2; assay: Inverse agonist activity at human CCR2 assessed as reduction in [35S]GTPgammaS binding at 1 uM relative to control; assay type: functional; parameters: scale not given: the % may be the effect or the level left
Target sequence in this assay (P41597 whole entry, looked up): as the sequence (P41597 whole entry) above

[5] = molecular target: T1, C-C chemokine receptor type 2; assay: Non-competitive insurmountable antagonist activity at human CCR2 expressed in human U2OS cell membranes assessed as Emax for CCL2-stimulated [35S]GTPgammaS binding at 3 nM preincubated for 30 mins followed by [35S]GTPgammaS addition and measured after 90 mins (reference value: 107 +/- 2%); assay type: functional
Target sequence in this assay (P41597 whole entry, looked up): as the sequence (P41597 whole entry) above

[6] = molecular target: T2, C-C chemokine receptor type 5; assay: Non-competitive insurmountable antagonist activity at human CCR5 expressed in human U2OS cell membranes assessed as Emax for CCL3-stimulated [35S]GTPgammaS binding at 300 nM preincubated for 30 mins followed by [35S]GTPgammaS addition and measured after 90 mins (reference value: 108 +/- 2%); assay type: functional
Target sequence in this assay (P51681 whole entry, looked up): as the sequence (P51681 whole entry, looked up) above

[7] = molecular target: T1, C-C chemokine receptor type 2; assay: Non-competitive insurmountable antagonist activity at human CCR2 expressed in human U2OS cell membranes assessed as Emax for CCL2-stimulated [35S]GTPgammaS binding at 1 nM preincubated for 30 mins followed by [35S]GTPgammaS addition and measured after 90 mins (reference value: 107 +/- 2%); assay type: functional
Target sequence in this assay (P41597 whole entry, looked up): as the sequence (P41597 whole entry) above

[8] = molecular target: T2, C-C chemokine receptor type 5; assay: Non-competitive insurmountable antagonist activity at human CCR5 expressed in human U2OS cell membranes assessed as Emax for CCL3-stimulated [35S]GTPgammaS binding at 30 nM preincubated for 30 mins followed by [35S]GTPgammaS addition and measured after 90 mins (reference value: 108 +/- 2%); assay type: functional
Target sequence in this assay (P51681 whole entry, looked up): as the sequence (P51681 whole entry, looked up) above

[9] = molecular target: T1, C-C chemokine receptor type 2; assay: Antagonist activity at human TEV cleavage site-linked CCR2b expressed in human U2OS cells harboring beta-lactamase reporter gene assessed as inhibition of CCL2-induced beta-arrestin recruitment incubated for 30 mins followed by CCL2 stimulation and measured after 16 hrs by Tango assay; assay type: cell-based
Outline: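 Tango CCR2b-bla U2OS cells: 10 000 cells/well in FreeStyle medium, 30 min preincubation at room temperature with increasing antagonist concentrations (DMSO ≤0.5%), then 16 h with CCL2 at EC80 (5 nM), 37 °C, 5% CO2. LiveBLAzer-FRET B/G substrate 2 h at room temperature; 460/535 nm emission ratio at 400 nm excitation. IC50 by nonlinear regression.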
Target sequence in this assay (P41597 whole entry): as the sequence (P41597 whole entry) above

[10] = molecular target: T2, C-C chemokine receptor type 5; assay: Non-competitive insurmountable antagonist activity at human CCR5 expressed in human U2OS cell membranes assessed as Emax for CCL3-stimulated [35S]GTPgammaS binding at 100 nM preincubated for 30 mins followed by [35S]GTPgammaS addition and measured after 90 mins (reference value: 108 +/- 2%); assay type: functional
Target sequence in this assay (P51681 whole entry, looked up): as the sequence (P51681 whole entry, looked up) above

[11] = species: Homo sapiens; assay: Selectivity ratio of IC50 for human TEV cleavage site-linked CCR5 expressed in human U2OS cells to IC50 for human TEV cleavage site-linked CCR2b expressed in human U2OS cells; assay type: cell-based
[12] = molecular target: T1, C-C chemokine receptor type 2; assay: Non-competitive insurmountable antagonist activity at human CCR2 expressed in human U2OS cell membranes assessed as Emax for CCL2-stimulated [35S]GTPgammaS binding at 10 nM preincubated for 30 mins followed by [35S]GTPgammaS addition and measured after 90 mins (reference value: 107 +/- 2%); assay type: functional
Target sequence in this assay (P41597 whole entry, looked up): as the sequence (P41597 whole entry) above

[13] = molecular target: T1, C-C chemokine receptor type 2; assay: Antagonist activity at CCR2b in human THP1 cells assessed as inhibition of human MCP1 induced calcium flux by fluo-4 dye based fluorescence assay; assay type: functional, cell-based
Target sequence in this assay (P41597 whole entry): as above

[14] = molecular target: T2, C-C chemokine receptor type 5; assay: Non-competitive insurmountable antagonist activity at human CCR5 expressed in human U2OS cell membranes assessed as Emax for CCL3-stimulated [35S]GTPgammaS binding at 1000 nM preincubated for 30 mins followed by [35S]GTPgammaS addition and measured after 90 mins (reference value: 108 +/- 2%); assay type: functional
Target sequence in this assay (P51681 whole entry, looked up): as the sequence (P51681 whole entry, looked up) above

[15] = molecular target: T1, C-C chemokine receptor type 2; assay: Non-competitive insurmountable antagonist activity at human CCR2 expressed in human U2OS cell membranes assessed as Emax for CCL2-stimulated [35S]GTPgammaS binding at 100 nM preincubated for 30 mins followed by [35S]GTPgammaS addition and measured after 90 mins (reference value: 107 +/- 2%); assay type: functional
Target sequence in this assay (P41597 whole entry, looked up): as the sequence (P41597 whole entry) above

[16] = molecular target: T1, C-C chemokine receptor type 2; assay: Non-competitive insurmountable antagonist activity at human CCR2 expressed in human U2OS cell membranes assessed as Emax for CCL2-stimulated [35S]GTPgammaS binding at 30 nM preincubated for 30 mins followed by [35S]GTPgammaS addition and measured after 90 mins (reference value: 107 +/- 2%); assay type: functional
Target sequence in this assay (P41597 whole entry, looked up): as the sequence (P41597 whole entry) above

SMILES | Ki ([1]; read-out: Ki) [nM] | inhibition [2] | other results
CCCCCCc1[nH]c2nc(N)nn2c(=O)c1Cc1cccc(Cl)c1 | 22 |  | 
Nc1nc2[nH]c(C3CC3)c(Cc3ccc(Cl)cc3)c(=O)n2n1 | 1.8 | 31% | 
CC[C@@H](c1ccc(F)c(F)c1)n1c(C(=O)OC)c(-c2ccno2)[nH]c1=S |  | < 50% | 
Nc1nc2[nH]c(C3CC3)c(Cc3cccc(I)c3)c(=O)n2n1 | 0.9 | 66% | 
COc1ccc(Cc2c(C3CC3)[nH]c3nc(N)nn3c2=O)cc1 | 20.9 |  | 
Cc1ccc(Cc2c(C3CC3)[nH]c3nc(N)nn3c2=O)cc1 | 3.5 |  | 
CC(C)c1[nH]c2nc(N)nn2c(=O)c1Cc1cc(Cl)ccc1Cl | 22.5 | 20% | 
CCC(CC)Cc1[nH]c2nc(N)nn2c(=O)c1Cc1cccc(Cl)c1 | 6.4 | 29% | 
CC(C)c1[nH]c2nc(N)nn2c(=O)c1Cc1ccc(Cl)c(Cl)c1 | 0.6 | > 70% | IC50 ([3]; read-out: pIC50 (converted)): 123 nM
CC(C)c1[nH]c2nc(N)nn2c(=O)c1Cc1ccc(Cl)c(Br)c1 | 0.4 | > 70% | Activity [4]: 7 to 8%; Emax [5]: 51%; Emax [6]: 35%; Emax [7]: 72%; Emax [8]: 81%; IC50 ([3]; read-out: pIC50 (converted)): 112 nM; IC50 [9]: 4 nM; Emax [10]: 58%; Ratio IC50 [11]: 29; Emax [12]: 33%
Cc1nc2[nH]c(C3CC3)c(Cc3cccc(Cl)c3)c(=O)n2n1 | 3.5 | 35% | 
CC(C)c1[nH]c2nc(N)nn2c(=O)c1Cc1cc(Cl)cc(Cl)c1 | 2.2 | > 70% | IC50 ([3]; read-out: pIC50 (converted)): 324 nM
CCCc1[nH]c2nc(N)nn2c(=O)c1Cc1cccc(Cl)c1 | 3.6 | 64% | Ki ([1]; read-out: pKi (converted)): 3.47 nM
Nc1nc2[nH]c(C3CC3)c(Cc3cccc(Br)c3)c(=O)n2n1 | 0.9 | 60% | Ki ([1]; read-out: pKi (converted)): 0.832 nM
Nc1nc2[nH]c(C3CC3)c(Cc3ccc(F)cc3)c(=O)n2n1 | 4.1 | 31% | 
CCCCc1[nH]c2nc(N)nn2c(=O)c1Cc1cccc(Cl)c1 | 2.3 | > 70% | IC50 ([3]; read-out: pIC50 (converted)): 513 nM
Cc1ccc(-c2ccc3c(c2)C=C(C(=O)Nc2ccc(C[N+](C)(C)C4CCOCC4)cc2)CCC3)cc1 |  | Active | IC50 ([3]; read-out: IC50): 6 nM
CCCCCc1[nH]c2nc(N)nn2c(=O)c1Cc1cccc(Cl)c1 | 7.2 | 38% | 
Nc1nc2[nH]c(C3CC3)c(Cc3cccc(F)c3)c(=O)n2n1 | 3.4 | 43% | 
Nc1nc2[nH]c(-c3ccccc3)c(Cc3cccc(Cl)c3)c(=O)n2n1 | 26.7 |  | 
Nc1nc2[nH]c(C3CC3)c(Cc3ccc(Br)cc3)c(=O)n2n1 | 1.5 | 14% | 

SMILES | Ki ([1]; read-out: Ki) [nM] | inhibition [2] | other results
CC(C)c1[nH]c2nc(N)nn2c(=O)c1Cc1cc(Br)cc(Br)c1 | 2.1 | 64% | 
Nc1nc2[nH]c(C3CC3)c(Cc3ccccc3Cl)c(=O)n2n1 | 14.5 | 27% | 
Cc1[nH]c2nc(N)nn2c(=O)c1Cc1cccc(Cl)c1 | 17.2 |  | Ki ([1]; read-out: pKi (converted)): 16.6 nM
CC(C)c1[nH]c2nc(N)nn2c(=O)c1Cc1cccc(Cl)c1 | 1.9 | > 70% | IC50 ([3]; read-out: pIC50 (converted)): 275 nM
Nc1nc2[nH]c(CCc3ccccc3)c(Cc3cccc(Cl)c3)c(=O)n2n1 | 52.3 |  | Ki ([1]; read-out: pKi (converted)): 51.3 nM
CCc1[nH]c2nc(N)nn2c(=O)c1Cc1cccc(Cl)c1 | 4 | 29% | 
Nc1nc2[nH]c(C3CC3)c(Cc3cccc(Cl)c3)c(=O)n2n1 | 1.3 | > 70% | IC50 ([3]; read-out: pIC50 (converted)): 575 nM; IC50 [13]: 16 to 20 nM; IC50 [9]: 10 nM
Nc1nc2[nH]c(C3CC3)c(Cc3ccc(Cl)c(Cl)c3)c(=O)n2n1 | 0.4 | > 70% | IC50 ([3]; read-out: pIC50 (converted)): 214 nM
Nc1nc2[nH]c(C3CC3)c(Cc3ccccc3)c(=O)n2n1 | 5.9 | 35% | Ki ([1]; read-out: pKi (converted)): 5.37 nM
Nc1nc2[nH]c(C3CC3)c(Cc3cccc(C(F)(F)F)c3)c(=O)n2n1 | 5.9 | 36% | Ki ([1]; read-out: pKi (converted)): 5.5 nM
O=c1c(Cc2cccc(Cl)c2)c(C2CC2)[nH]c2ncnn12 | 1.7 | 60% | 
O=C(O)c1ccccc1Oc1ccc(Cl)cc1NS(=O)(=O)c1ccc(Cl)c(Cl)c1 |  | < 50% | 
CC(C)c1[nH]c2nc(N)nn2c(=O)c1Cc1cccc(Cl)c1Cl | 1.6 | > 70% | Emax [14]: 25%; Activity [4]: 7 to 8%; Emax [6]: 56%; IC50 ([3]; read-out: pIC50 (converted)): 81.3 nM; IC50 [9]: 21 nM; Emax [15]: 50%; Emax [10]: 79%; Ratio IC50 [11]: 4; Emax [12]: 91%; Emax [16]: 75%
Cc1ccc(-c2[nH]c3nc(N)nn3c(=O)c2Cc2cccc(Cl)c2)cc1 | 159 |  | Ki ([1]; read-out: pKi (converted)): 155 nM
Nc1nc2[nH]c(C3CCCC3)c(Cc3cccc(Cl)c3)c(=O)n2n1 | 1.6 | > 70% | IC50 ([3]; read-out: pIC50 (converted)): 372 nM
CCCCCCCc1[nH]c2nc(N)nn2c(=O)c1Cc1cccc(Cl)c1 | 178 |  | Ki ([1]; read-out: pKi (converted)): 174 nM
Cc1ccccc1Cc1c(C2CC2)[nH]c2nc(N)nn2c1=O | 15.7 | 28% | 
COc1ccccc1Cc1c(C2CC2)[nH]c2nc(N)nn2c1=O | 105 |  | 
COc1cccc(Cc2c(C3CC3)[nH]c3nc(N)nn3c2=O)c1 | 13 |  | 
Cc1cccc(Cc2c(C3CC3)[nH]c3nc(N)nn3c2=O)c1 | 2.5 | 62% | 
CC(=O)C1=C(O)C(=O)N(c2ccc(Cl)cc2F)[C@@H]1C1CCCCC1 |  | < 50% | IC50 ([3]; read-out: IC50): 703 nM
